Screening results from PubChem BioAssay.
Compounds with a hit are over-represented: about 3.4% of the library has one in this group of screens.
PHOSPHO1 block: inhibitors of human PHOSPHO1 phosphatase; Q8TCT1; recombinant PHOSPHO1, absorbance phosphatase assay; inhibition, % at 13.3 µM; 290,000 compounds, 1.1% hits; in the data active = inhibition above about 60%
Runt-SMMHC FRET: inhibitors of human RUNX1 Runt domain binding to CBFb-SMMHC; 220,000 compounds, 0.74% hits; inhibition, % at 20 µM; Cerulean-Runt/Venus-CBFb-SMMHC FRET ratio 530/480, 1 h;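 active = mean inhibition across duplicate retests at 20 µM reaching about 50%, limit read from the data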;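 note: 0% = DMSO wells and 100% = wells with excess untagged CBFb-SMMHC; inhibitors lower the FRET ratio by blocking Runt binding to CBFb-SMMHC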
Target sequence (Q01196 whole entry, looked up, the tested form may be a part): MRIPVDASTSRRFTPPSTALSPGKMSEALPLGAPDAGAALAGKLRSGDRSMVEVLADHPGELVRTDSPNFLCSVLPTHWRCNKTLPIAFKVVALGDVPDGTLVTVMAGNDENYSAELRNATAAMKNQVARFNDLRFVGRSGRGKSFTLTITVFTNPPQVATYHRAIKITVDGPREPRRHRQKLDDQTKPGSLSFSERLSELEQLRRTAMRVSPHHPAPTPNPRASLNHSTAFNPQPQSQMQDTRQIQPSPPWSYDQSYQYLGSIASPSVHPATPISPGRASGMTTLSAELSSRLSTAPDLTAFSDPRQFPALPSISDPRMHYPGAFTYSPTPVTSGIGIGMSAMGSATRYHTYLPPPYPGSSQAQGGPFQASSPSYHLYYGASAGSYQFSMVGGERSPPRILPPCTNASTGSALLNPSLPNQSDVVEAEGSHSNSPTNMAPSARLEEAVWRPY
Target sequence (Q13951 whole entry, looked up, the tested form may be a part): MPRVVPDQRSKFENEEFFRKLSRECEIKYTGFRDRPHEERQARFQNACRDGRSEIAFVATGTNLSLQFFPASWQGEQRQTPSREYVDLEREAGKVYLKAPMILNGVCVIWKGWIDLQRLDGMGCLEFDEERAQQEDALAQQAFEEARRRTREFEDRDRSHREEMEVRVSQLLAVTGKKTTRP
Runt-CBFb FRET: inhibitors of human RUNX1 Runt domain binding to CBFb; inhibition, % at 20 µM; 220,000 compounds, 0.46% hits; Cerulean-Runt/Venus-CBFb FRET ratio 530/480, 1 h; AID 1496; Q01196+Q13951;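 active = inhibition over about 50% at 20 µM in the single-dose screen, limit read from the data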;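 note: 0% = DMSO wells and 100% = excess unlabeled CBFb competitor control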
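Doses: 20 µM compound in 1% DMSO | Material: Cerulean-labeled Runt domain protein | Amount: Each fluorescent fusion protein 100 nM | Schedule: Two 1 h room-temperature incubations shielded from light | Measured by: FRET fluorescence | Evaluation: Loss of energy transfer signal | Controls: Unlabeled CBFb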
Efa HMGR inh: E. faecalis class II HMG-CoA reductase inhibition; purified E. faecalis HMGR, NADPH absorbance 340 nm kinetic; 190,000 compounds, 0.41% hits; inhibition, % at 10 µM;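 active = inhibition above a set limit, the median over all tested compounds plus 3 SD, cut at about 9.5% in these data; inconclusive = no clear call, values can overlap the other calls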;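 note: enzyme runs in reverse so mevalonate oxidation gives rising NADPH absorbance; 0% = complete reaction with DMSO and 100% = background rate lacking mevalonate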
RanGTP-Imp inh: inhibitors of RanGTP-importin-beta interaction, primary screen, biochemical, FRET, CFP-Ran, YFP-importin-beta, homogeneous; cell-free CFP-Ran/YFP-importin-beta FRET ratio; AID 2216; inhibition, % (concentration not given with the values); 300,000 compounds, 1.1% hits;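 active = more than half of the replicate wells show a fall in the fluorescence ratio signal beyond about 16%, limit read from the data, passing the limit was not always enough; inconclusive = exactly half of the replicate wells pass the set limit; inactive = fewer than half of replicates pass the limit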;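 note: 0% = DMSO wells and 100% = Ran loaded with GDP instead of GTP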
Wee1 degr inh: inhibitors of human Wee1 degradation. reporter increase, % at 5 µM. AID 1321. 220,000 compounds, 1.2% hits. HeLa Luc-Wee1K328M stability, luciferase luminescence; 100% = proteasome inhibitor MG132 effect;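 active = activation above the mean of all tested compounds plus 3 SD, set per screening run, cut at about 8.8% in these data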;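 note: cells exposed to compound for 20 h before luminescence read; 0% = DMSO alone and 100% = MG132 at 30 µM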
Runt-CBFb TRFRET: disrupts human RUNX1 Runt domain binding to CBFb. TR-FRET RUNX1 Runt domain-CBFb binding. shares compounds with Runt-CBFb FRET. inhibition, % at 20 µM. 480 compounds, 20% hits; in the data active = inhibition above about 40%
The depositor's hits bear a star.

Results for CCCn1c(SCC(=O)NCc2ccco2)nnc1-c1ccncc1 ?
PHOSPHO1 block: 16; Runt-SMMHC FRET: 3; Runt-CBFb FRET: 74*; Efa HMGR inh: -1; RanGTP-Imp inh: 1; Wee1 degr inh: 4; Runt-CBFb TRFRET: -1

How did CCOC(=O)CN1NC2(CCCC(C)C2)NC1=S (centres undefined) do in these assays?
PHOSPHO1 block: 91*; Runt-SMMHC FRET: 32; Runt-CBFb FRET: 51*; Efa HMGR inh: -9; RanGTP-Imp inh: inconclusive; Wee1 degr inh: -1; Runt-CBFb TRFRET: 10

Results for O=C1C(=O)N(CCN2CCOCC2)C(c2ccc([N+](=O)[O-])cc2)/C1=C(/O)c1ccc2c(c1)OCO2 (centres undefined) ?
PHOSPHO1 block: 30; RanGTP-Imp inh: 7

Results for CC(C)(C)[C@@H]1C=C(C(=O)N2CCN(Cc3ccc4c(c3)OCO4)CC2)O[C@H](OCc2ccc(CO)cc2)C1 ?
PHOSPHO1 block: 52; Runt-SMMHC FRET: 0; Runt-CBFb FRET: -2; Efa HMGR inh: -2; RanGTP-Imp inh: 7; Wee1 degr inh: -1

How did CCOC(=O)C1(C)/C(=N/Nc2ccc(S(N)(=O)=O)cc2)C(=O)C(=O)N1c1ccccc1 (centres undefined) do in these assays?
PHOSPHO1 block: 2; Runt-SMMHC FRET: -12; Runt-CBFb FRET: -10; Efa HMGR inh: 2; RanGTP-Imp inh: -3; Wee1 degr inh: 0

What do the screens show for `Cc1nn(C)c(Sc2ccccc2N)c1[N+](=O)[O-]`?
PHOSPHO1 block: -46; Runt-SMMHC FRET: 51; Runt-CBFb FRET: 55*; Efa HMGR inh: -6; RanGTP-Imp inh: -1; Wee1 degr inh: -2; Runt-CBFb TRFRET: 14

Results for Cc1cc2c(c(=O)n1Cc1cccnc1)C(Cc1ccccc1)C(C#N)=C(N)O2 (centres undefined) ?
PHOSPHO1 block: 2; Runt-SMMHC FRET: 86*; Runt-CBFb FRET: 58*; Efa HMGR inh: -3; RanGTP-Imp inh: 36*; Wee1 degr inh: 0; Runt-CBFb TRFRET: -21

Results for CN(C)c1cccc(C(=O)OCc2cc(=O)oc3cc(O)ccc23)c1 ?
PHOSPHO1 block: -6; Runt-SMMHC FRET: 81*; Runt-CBFb FRET: 85*; Efa HMGR inh: 3; RanGTP-Imp inh: inconclusive; Wee1 degr inh: -1; Runt-CBFb TRFRET: 52*

What do the screens show for `O=C(CN(Cc1ccccc1Cl)C(=O)CNS(=O)(=O)c1ccc(F)cc1)NCC1CCCO1` (centres undefined)?
PHOSPHO1 block: 42; RanGTP-Imp inh: -3

What do the screens show for `COc1c(O)ccc(/C=C(\C#N)c2nc3ccccc3[nH]2)c1[N+](=O)[O-]`?
PHOSPHO1 block: 18; Runt-SMMHC FRET: 100*; Runt-CBFb FRET: 74*; Efa HMGR inh: 0; RanGTP-Imp inh: 20*; Wee1 degr inh: 3; Runt-CBFb TRFRET: 0

How did N=c1c(S(=O)(=O)c2ccc(Cl)cc2)cc2c(=O)n3ccccc3nc2n1C1CCCCC1 do in these assays?
PHOSPHO1 block: 35; RanGTP-Imp inh: inconclusive

What do the screens show for `O=C(NC1CCCc2ccccc21)C1CCC(CNS(=O)(=O)c2cccc3nsnc23)CC1` (centres undefined)?
PHOSPHO1 block: 0; Runt-SMMHC FRET: -2; Runt-CBFb FRET: 83*; Efa HMGR inh: -9; RanGTP-Imp inh: inconclusive; Wee1 degr inh: -3; Runt-CBFb TRFRET: 18

How did O=C(Cc1ccc(F)cc1)Nc1c(C(=O)N2CCN(c3ncccn3)CC2)oc2ccccc12 do in these assays?
PHOSPHO1 block: 30; RanGTP-Imp inh: 0

How did Fc1ccc(C2CC(c3ccco3)=Nc3ccccc3S2)cc1 (centres undefined) do in these assays?
PHOSPHO1 block: 57; Runt-SMMHC FRET: 34; Runt-CBFb FRET: 51*; Efa HMGR inh: -4; RanGTP-Imp inh: 3; Wee1 degr inh: 3; Runt-CBFb TRFRET: -5

Results for O=C(CN1CCN(Cc2ccccc2)CC1)N/N=C/C=C/c1ccco1 ?
PHOSPHO1 block: -2; Runt-SMMHC FRET: -3; Runt-CBFb FRET: 1; Efa HMGR inh: -1; RanGTP-Imp inh: 1; Wee1 degr inh: 0

How did O=C1/C(=C/c2ccccc2)SC(=S)N1CC(=O)N1CCCCC1c1cccnc1 (centres undefined) do in these assays?
PHOSPHO1 block: 2; RanGTP-Imp inh: -1

What do the screens show for `Oc1cc(-n2cccn2)c(O)cc1-n1cccn1`?
PHOSPHO1 block: 18; Runt-SMMHC FRET: 100*; Runt-CBFb FRET: 53*; RanGTP-Imp inh: 8; Wee1 degr inh: -4; Runt-CBFb TRFRET: 8

How did NC(=O)c1ccc(NC(=O)C2CCCO2)cc1 (centres undefined) do in these assays?
PHOSPHO1 block: 26; Runt-SMMHC FRET: 4; Runt-CBFb FRET: -1; Efa HMGR inh: -8; RanGTP-Imp inh: 1; Wee1 degr inh: -2

What do the screens show for `CCOC(=O)C1CCN(c2nc3ccccc3nc2C(C#N)C(=O)OCCOC)CC1` (centres undefined)?
PHOSPHO1 block: -7; Runt-SMMHC FRET: 6; Runt-CBFb FRET: 1; Efa HMGR inh: 4; RanGTP-Imp inh: inconclusive; Wee1 degr inh: 0

What do the screens show for `Cc1cc(O)c(Oc2cc(C)cc(O)c2O)c(O)c1`?
PHOSPHO1 block: 40; Runt-SMMHC FRET: 62*; Runt-CBFb FRET: 70*; Efa HMGR inh: -1; RanGTP-Imp inh: -2; Wee1 degr inh: 2; Runt-CBFb TRFRET: 54*

How did CC(=O)Nc1ccc2c(c1)C(=O)c1ccccc1C2=O do in these assays?
PHOSPHO1 block: 40; Runt-SMMHC FRET: -8; Runt-CBFb FRET: -3; Efa HMGR inh: -2; RanGTP-Imp inh: -1; Wee1 degr inh: -2

What do the screens show for `Cc1ccc2nc3c(cc2c1)c(NC(=O)c1ccccn1)nn3CC(C)C`?
PHOSPHO1 block: -2; Runt-SMMHC FRET: 90*; Runt-CBFb FRET: 53*; Efa HMGR inh: -2; RanGTP-Imp inh: 116*; Wee1 degr inh: -1; Runt-CBFb TRFRET: 33

Results for CC1(N(O)/C=C2\C=CC=CC2=O)CCCCC1=O (centres undefined) ?
PHOSPHO1 block: 15; Runt-SMMHC FRET: -4; Runt-CBFb FRET: 0; RanGTP-Imp inh: 4; Wee1 degr inh: -4

Results for COc1ccc(CCn2c(N)c(C(=O)NCc3ccco3)c3nc4ccccc4nc32)cc1 ?
PHOSPHO1 block: 7; Runt-SMMHC FRET: 79*; Runt-CBFb FRET: 58*; Efa HMGR inh: 3; RanGTP-Imp inh: 58*; Wee1 degr inh: 5; Runt-CBFb TRFRET: 26

Results for Oc1ccc(-c2csc(Nc3ncccn3)n2)cc1O ?
PHOSPHO1 block: 8; Runt-SMMHC FRET: 35; Runt-CBFb FRET: 50*; Efa HMGR inh: 4; RanGTP-Imp inh: -2; Wee1 degr inh: 0; Runt-CBFb TRFRET: 42*

What do the screens show for `CCOC(=O)C1=C(Cc2ccc(C)cc2)C(=O)c2ccccc2C1=O`?
PHOSPHO1 block: 44; Runt-SMMHC FRET: 51*; Runt-CBFb FRET: 50*; Efa HMGR inh: 2; RanGTP-Imp inh: -11; Wee1 degr inh: -1; Runt-CBFb TRFRET: -51
